Values joined by “and” are separate entries in the source; they are usually repeats but may differ in a detail not shown here. Equal entries are not always repeated. Where two headings read alike, the source gives them in different places.
What was measured:
[1] = doses up to 75 mg in healthy volunteers; cited from earlier work
[2] = Phase I DDI study with itraconazole: plasma pharmacokinetics of BI 425809; assay type: in vivo, human (healthy male volunteers); details: for AUC(0-inf): AUC0-∞
[3] = test system: cerebrospinal fluid glycine levels; details: multiple oral administrations, doses as low as 10 mg, dose-dependent; cited from earlier work
human liver microsomes = assay: Turnover of BI 425809 in human liver microsomes; assay type: in vitro ADME; details: BI 425809 0.2, 2, 10 μM; up to 60 min
[4] = Phase I DDI study with rifampicin: plasma pharmacokinetics of BI 425809; assay type: in vivo, human (healthy male volunteers); details: for AUC(0-inf): AUC0-∞
CYP3A5 = CYP3A5 (Homo sapiens, UniProt P20815); assay: Metabolism of BI 425809 by recombinant CYP isoforms; assay type: in vitro ADME
Sequence of CYP3A5 (P20815 whole entry, canonical isoform): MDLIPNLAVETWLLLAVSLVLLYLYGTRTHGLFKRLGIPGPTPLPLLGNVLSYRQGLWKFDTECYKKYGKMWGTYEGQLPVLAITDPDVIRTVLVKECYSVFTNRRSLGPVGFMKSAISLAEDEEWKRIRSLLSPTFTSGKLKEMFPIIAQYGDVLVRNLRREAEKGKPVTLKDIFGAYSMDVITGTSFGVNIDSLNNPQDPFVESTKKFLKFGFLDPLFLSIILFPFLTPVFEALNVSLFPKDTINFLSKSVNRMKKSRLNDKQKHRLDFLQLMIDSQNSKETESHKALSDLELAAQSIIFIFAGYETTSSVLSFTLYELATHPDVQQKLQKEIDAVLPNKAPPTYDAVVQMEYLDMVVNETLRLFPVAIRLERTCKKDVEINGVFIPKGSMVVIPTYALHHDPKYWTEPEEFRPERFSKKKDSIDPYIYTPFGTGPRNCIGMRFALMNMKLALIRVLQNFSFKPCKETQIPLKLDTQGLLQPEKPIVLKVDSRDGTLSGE

[5] = Phase I DDI study with itraconazole: safety and tolerability; assay type: in vivo, human (healthy male volunteers); details: for Treatment-related AEs / Participants with any AE / Gastrointestinal disorders / General disorders and administration site conditions / Infections and infestations / Musculoskeletal and connective tissue disorders / Nervous system disorders / Vascular disorders: DDI + itraconazole study; for Participants with any AE: 16 participants per treatment; for Gastrointestinal disorders / General disorders and administration site conditions / Infections and infestations / Musculoskeletal and connective tissue disorders / Nervous system disorders / Vascular disorders: system organ class
How it was run: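 Healthy males aged 18–50, BMI 18.5–29.9, received a single oral 25 mg test compound dose alone in period 1. In period 2 the same dose was given on day 4 of oral itraconazole, 200 mg QD on days 2–10. Washout was ≥16 days. Dosing followed a standardised breakfast, with 240 ml water. Safety was scored as frequency n (%) of AEs by system organ class, including physical exam findings, alongside labs, vital signs and 12-lead ECG.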

CYP3A4 [6] = biological target: CYP3A4 (Homo sapiens, UniProt P08684); assay type: in vitro ADME; details: rCYP3A4, NADPH, up to 60 min
Sequence of CYP3A4 (Homo sapiens, UniProt P08684) (P08684 whole entry): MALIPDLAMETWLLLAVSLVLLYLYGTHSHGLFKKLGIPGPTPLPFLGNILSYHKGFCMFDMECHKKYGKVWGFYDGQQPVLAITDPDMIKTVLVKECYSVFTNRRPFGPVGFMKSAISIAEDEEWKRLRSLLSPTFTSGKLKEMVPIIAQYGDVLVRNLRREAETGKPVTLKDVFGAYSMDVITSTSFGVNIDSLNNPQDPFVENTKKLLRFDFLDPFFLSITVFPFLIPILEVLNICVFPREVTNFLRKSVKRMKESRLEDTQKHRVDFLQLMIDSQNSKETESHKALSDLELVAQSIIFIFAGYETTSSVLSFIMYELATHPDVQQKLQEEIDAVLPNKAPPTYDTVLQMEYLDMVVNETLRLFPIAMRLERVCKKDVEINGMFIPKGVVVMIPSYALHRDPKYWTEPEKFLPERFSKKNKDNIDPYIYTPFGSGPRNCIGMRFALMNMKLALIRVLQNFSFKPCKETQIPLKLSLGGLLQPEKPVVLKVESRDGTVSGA

CYP3A = assay: BI 425809 metabolism by human hepatocytes; assay type: in vitro ADME; details: erythromycin 30 µM, all BI 425809 concentrations evaluated
[7] = Phase I DDI study with rifampicin: safety and tolerability; assay type: in vivo, human (healthy male volunteers); details: for Participants with any AE: 16 participants per treatment
[8] = Analyte stability in human plasma samples containing tripotassium EDTA; assay type: physicochemical; details: human plasma with tripotassium EDTA, -20 °C
CYP3A4 [9] = details: human liver microsomes; CYP3A4 inhibitor ketoconazole
[10] = BI 425809 + itraconazole relative to BI 425809 alone
[11] = male, human, plasma, oral, 25 mg
[12] = male, human, plasma, oral, 25 mg, gMean, BI 425809 25 mg alone, N = 16
[13] = BI 425809 + rifampicin relative to BI 425809 alone
[14] = DDI + rifampicin study, system organ class

## C[C@@H](Oc1ccc(S(C)(=O)=O)cc1C(=O)N1C[C@@H]2C[C@]2(c2cc(C(F)(F)F)on2)C1)C(F)(F)F [BI 425809]
[1]
  tolerability: generally well tolerated
[2]; BI 425809 25 mg + itraconazole, N = 15
  CL/F, gMean: 12.4 mL/min
[2]; BI 425809 25 mg alone, N = 16
  CL/F, gMean: 73.3 mL/min
  t1/2, gMean: 45.5 h
[2]; [10]
  AUC0-167, adjusted gMean ratio T/R (90% CI): 265.3% and 265.3 (240.9‒292.2) %
  AUC0-∞, adjusted gMean ratio T/R (90% CI): 597.0% and 597.0 (514.2‒693.0) %
  Cmax, adjusted gMean ratio T/R (90% CI): 116.1% and 116.1 (108.0‒124.7) %
[2]; BI 425809 under itraconazole treatment
  extrapolated area of AUC0-∞: 56%
[2]; [11]
  AUC(0-t): 10.2 µM·h
  Cmax: 316 nM
[2]; male, human, plasma, oral, 25 mg, adjusted gMean, BI 425809 alone (R), inferential analysis
  AUC(0-inf): 11.1 µM·h
[2]; [12]
  AUC(0-inf): 11.1 µM·h
[2]; male, human, plasma, oral, adjusted gMean, BI 425809 + itraconazole (T), inferential analysis
  AUC(0-inf): 66.2 µM·h
[2]; male, human, plasma, oral, gMean, BI 425809 25 mg + itraconazole, N = 15
  AUC(0-inf): 65.3 µM·h
[2]; male, human, plasma, po, 25 mg
  AUC(0-t): 10.2 µM·h
[2]; read-out: Cmax, adjusted gMean, BI 425809 + itraconazole (T), inferential analysis
  Cmax: 367 nM
[2]; with itraconazole versus alone
  increase in Cmax: ~16%
[3]
  mean increase in cerebrospinal fluid glycine levels: 50%
Human liver microsomes
  turnover of BI 425809 in human liver microsomes: No detectable turnover
[4]; BI 425809 25 mg alone, N = 16
  CL/F, gMean: 94.6 mL/min
[4]; [13]
  AUC0-168, adjusted gMean ratio T/R (90% CI): 10.3% and 10.3 (9.3‒11.3) %
  AUC0-∞, adjusted gMean ratio T/R (90% CI): 9.8 (8.8–11.0) %
  Cmax, adjusted gMean ratio T/R (90% CI): 37.4% and 37.4 (33.0‒43.5) %
[4]; BI 425809 alone (R), inferential analysis
  AUC0-∞, adjusted gMean: 8.596 µM·h
[4]; BI 425809 co-administered with rifampicin relative to BI 425809 alone
  AUC0-168 ratio: 0.10
[4]; [11]
  AUC(0-t): 8.22 µM·h
  half-life: 33.4 h
[4]; [12]
  AUC(0-inf): 8.6 µM·h
[4]; male, human, plasma, oral, adjusted gMean, BI 425809 + rifampicin (T), inferential analysis
  AUC(0-inf): 0.846 µM·h
[4]; male, human, plasma, oral, gMean, BI 425809 25 mg + rifampicin, N = 15
  AUC(0-inf): 0.837 µM·h
[4]; male, human, plasma, po, 25 mg
  AUC(0-t): 8.22 µM·h
[4]; read-out: Cmax, adjusted gMean, BI 425809 alone (R), inferential analysis
  Cmax: 218 nM
[4]; read-out: Cmax, gMean, BI 425809 25 mg alone, N = 16
  Cmax: 218 nM
CYP3A5; CYP3A5, depletion of BI 425809
  % In vitro CYP contribution, Depletion: ~4%
CYP3A5; rCYP3A5, NADPH, up to 60 min
  depletion of BI 425809: > 15%
[5]
  Treatment-related AEs: 0 (0) n (%)
  Participants with any AE: 6 (37.5) n (%)
  Gastrointestinal disorders: 0 n (%)
  General disorders and administration site conditions: 1 (6.3) n (%)
  Infections and infestations: 3 (18.8) n (%)
  Musculoskeletal and connective tissue disorders: 1 (6.3) n (%)
  Nervous system disorders: 1 (6.3) n (%)
  Vascular disorders: 1 (6.3) n (%)
[5]; DDI with itraconazole
  participants who reported ≥ 1 AE: 37.5%
[5]; both DDI studies (itraconazole and rifampicin), 25 mg single oral dose
  tolerability: well tolerated
CYP3A4 [6]
  depletion of BI 425809: > 15%
CYP3A
  inhibition of depletion of BI 425809 by erythromycin: 92.1–100% and > 90%
[7]; DDI + rifampicin study
  Participants with Severe AE: 0 (0) n (%)
  Treatment-related AEs: 0 (0) n (%)
  Participants with any AE: 2 (12.5) n (%)
[7]; [14]
  Gastrointestinal disorders: 0 n (%)
  General disorders and administration site conditions: 0 n (%)
  Nervous system disorders: 1 (6.3) n (%)
  Renal and urinary disorders: 0 n (%)
  Respiratory, thoracic and mediastinal disorders: 1 (6.3) n (%)
  Skin and subcutaneous tissue disorders: 0 n (%)
[7]; DDI with rifampicin
  participants who reported ≥ 1 AE: 12.5%
[8]
  period of demonstrated analyte stability: 381 days

## CCC(C)n1ncn(-c2ccc(N3CCN(c4ccc(OCC5COC(Cn6cncn6)(c6ccc(Cl)cc6Cl)O5)cc4)CC3)cc2)c1=O (stereo not shown) [Itraconazole, itraconazole, reference compound]
[5]
  Treatment-related AEs: 1 (6.3) n (%)
  Participants with any AE: 4 (25.0) n (%)
  Gastrointestinal disorders: 1 (6.3) n (%)
  General disorders and administration site conditions: 0 n (%)
  Infections and infestations: 2 (12.5) n (%)
  Musculoskeletal and connective tissue disorders: 1 (6.3) n (%)
  Nervous system disorders: 0 n (%)
  Vascular disorders: 0 n (%)
[5]; DDI with itraconazole
  participants who reported ≥ 1 AE: 25%
  participants with AE considered as drug-related by the investigator: 6.3%

## CO[C@H]1/C=C/O[C@@]2(C)Oc3c(C)c(O)c4c(O)c(c(/C=N/N5CCN(C)CC5)c(O)c4c3C2=O)NC(=O)/C(C)=C\C=C\[C@H](C)[C@H](O)[C@@H](C)[C@@H](O)[C@@H](C)[C@H](OC(C)=O)[C@@H]1C [Rifampicin, rifampicin, reference compound]
[7]; DDI + rifampicin study
  Participants with Severe AE: 0 (0) n (%)
  Treatment-related AEs: 16 (100) n (%)
  Participants with any AE: 16 (100) n (%)
[7]; [14]
  Gastrointestinal disorders: 0 n (%)
  General disorders and administration site conditions: 1 (6.3) n (%)
  Renal and urinary disorders: 16 (100) n (%)
  Respiratory, thoracic and mediastinal disorders: 0 n (%)
  Skin and subcutaneous tissue disorders: 1 (6.3) n (%)
[7]; DDI with rifampicin
  participants who reported ≥ 1 AE: 100%
  participants with AE considered as drug-related by the investigator: 100%

## CC(=O)N1CCN(c2ccc(OCC3COC(Cn4ccnc4)(c4ccc(Cl)cc4Cl)O3)cc2)CC1 (stereo not shown) [ketoconazole]
CYP3A4 [9]
  inhibition of formation of BI 425809 metabolites M530 and M544: completely inhibited
